Measured values: ChEMBL document CHEMBL3120154, “2-[N-Alkyl(R-phenyl)-aminomethyl]-3-phenyl-7-trifluoromethylquinoxalines as anticancer agents inhibitors of folate enzymes” (Eur J Med Chem, 2014)
Calls of active or inactive are those of the source. The rule behind the calls is not given here.

Assays:
MCF7 [1] = assay: Cytotoxicity against human MCF7 cells assessed as cell growth at 10^-4 M after 48 hrs by alamar blue assay relative to untreated control; assay type: functional; conditions: MCF7, 48 h, read-out: Activity
In short: (§1)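 Three-cell-line prescreen. Each line was inoculated and preincubated on a microtiter plate, then the agent was added at a single concentration (10^-4 or 10^-5 M) and incubated 48 h. Endpoint was measured with alamar blue, and growth is reported as a percentage of untreated control cells.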

SF-268 [2] = assay: Cytotoxicity against human SF268 cells assessed as cell growth at 10^-4 M after 48 hrs by alamar blue assay relative to untreated control; assay type: functional; conditions: SF-268, 48 h, read-out: Activity
In short: (§2)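 Three-cell-line prescreen at NCI. Each line was seeded and pre-incubated, then given a single concentration (10^-4 or 10^-5 M) and incubated for 48 h. The end-point was alamar blue. The value is percent growth of treated cells versus untreated control cells, with negative numbers indicating cell kill.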

Dihydrofolate reductase = target: T1, Dihydrofolate reductase (Homo sapiens, UniProt P00374); assay: Competitive inhibition of human dihydrofolate reductase by spectrophotometry
T1 sequence (P00374 whole entry): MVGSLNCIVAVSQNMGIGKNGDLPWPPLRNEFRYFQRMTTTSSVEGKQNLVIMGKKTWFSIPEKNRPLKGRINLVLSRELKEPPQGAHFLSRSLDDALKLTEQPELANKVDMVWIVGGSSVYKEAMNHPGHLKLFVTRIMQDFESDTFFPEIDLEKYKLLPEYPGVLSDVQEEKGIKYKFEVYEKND

NCI-H460 [3] = assay: Cytotoxicity against human NCI-H460 cells assessed as cell growth at 10^-4 M after 48 hrs by alamar blue assay relative to untreated control; assay type: functional; conditions: NCI-H460, 48 h, read-out: Activity; in short: as §1
NCI-H460 [4] = assay: Cytotoxicity against human NCI-H460 cells assessed as cell growth at 10^-5 M after 48 hrs by alamar blue assay relative to untreated control; assay type: functional; conditions: NCI-H460, 48 h, read-out: Activity; in short: as §1
MCF7 [5] = assay: Cytotoxicity against human MCF7 cells assessed as cell growth at 10^-5 M after 48 hrs by alamar blue assay relative to untreated control; assay type: functional; conditions: MCF7, 48 h, read-out: Activity; in short: as §1
SF-268 [6] = assay: Cytotoxicity against human SF268 cells assessed as cell growth at 10^-5 M after 48 hrs by alamar blue assay relative to untreated control; assay type: functional; conditions: SF-268, 48 h, read-out: Activity; in short: as §2
Thymidylate synthase = Thymidylate synthase (Homo sapiens, UniProt P04818); assay: Competitive inhibition of human thymidylate synthase by spectrophotometry
[7] = target: Dihydrofolate reductase (Homo sapiens) (UniProt P00374); assay: Competitive inhibition of human dihydrofolate reductase at 10 uM by spectrophotometry

| Structure (SMILES) | growth at 100 µM (MCF7 [1]) | growth at 100 µM (SF-268 [2]) | Ki (Dihydrofolate reductase) | growth at 100 µM (NCI-H460 [3]) | growth at 10 µM (NCI-H460 [4]) | growth at 10 µM (MCF7 [5]) | growth at 10 µM (SF-268 [6]) | Ki (Thymidylate synthase) | inhibition [7] |
| --- | --- | --- | --- | --- | --- | --- | --- | --- | --- |
| CN(Cc1nc2cc(C(F)(F)F)ccc2nc1-c1ccccc1)c1ccc(F)cc1 | 180% | 125% | 5 µM | 119% | – | – | – | – | – |
| CCN(Cc1nc2cc(C(F)(F)F)ccc2nc1-c1ccccc1)c1ccc(F)c(F)c1 | – | – | 5 µM | – | 81% | 73% | 94% | – | – |
| CCOC(=O)CC[C@H](NC(=O)c1ccc(N(C)Cc2nc3cc(C(F)(F)F)ccc3nc2-c2ccccc2)cc1)C(=O)OCC | – | – | 0.2 µM | – | – | – | – | – | – |
| CCN(Cc1nc2cc(C(F)(F)F)ccc2nc1-c1ccccc1)c1ccc(Cl)cc1 | 46% | 81% | 3 µM | 68% | – | – | – | – | – |
| COc1cc(N(C)Cc2nc3cc(C(F)(F)F)ccc3nc2-c2ccccc2)cc(OC)c1OC | 61% | 97% | 5 µM | 77% | – | – | – | – | – |
| CCOC(=O)Cc1ccc(N(CC)Cc2nc3cc(C(F)(F)F)ccc3nc2-c2ccccc2)cc1 | – | – | 3 µM | – | – | – | – | – | – |
| CN(Cc1nc2cc(C(F)(F)F)ccc2nc1-c1ccccc1)c1ccc(F)c(F)c1 | – | – | 4 µM | – | 88% | 114% | 97% | 0.27 µM | – |
| CCN(Cc1nc2cc(C(F)(F)F)ccc2nc1-c1ccccc1)c1ccc(OC)cc1 | 54% | 89% | 7 µM | 63% | – | – | – | – | – |
| CCN(Cc1nc2cc(C(F)(F)F)ccc2nc1-c1ccccc1)c1ccc(OC(F)(F)F)cc1 | 61% | 85% | 5 µM | 83% | – | – | – | – | – |
| C#CCN(Cc1nc2cc(C(F)(F)F)ccc2nc1-c1ccccc1)c1ccc(OC)c(OC)c1 | 119% | 109% | 3 µM | 80% | – | – | – | – | – |
| CCN(Cc1nc2cc(C(F)(F)F)ccc2nc1-c1ccccc1)c1cc(OC)c(OC)c(OC)c1 | – | – | 6 µM | – | – | – | – | – | – |
| CCN(Cc1nc2cc(C(F)(F)F)ccc2nc1-c1ccccc1)c1ccc(C)cc1 | – | – | 4 µM | – | – | – | – | – | – |
| CCOC(=O)CC[C@H](NC(=O)c1ccc(N(CC)Cc2nc3cc(C(F)(F)F)ccc3nc2-c2ccccc2)cc1)C(=O)OCC | – | – | 4 µM | – | – | – | – | – | – |
| C#CCN(Cc1nc2cc(C(F)(F)F)ccc2nc1-c1ccccc1)c1ccc(CC(=O)OCC)cc1 | 106% | 111% | 3 µM | 115% | – | – | – | – | – |
| COc1ccc(N(C)Cc2nc3cc(C(F)(F)F)ccc3nc2-c2ccccc2)cc1OC | 54% | 103% | 8 µM | 88% | – | – | – | – | – |
| C#CCN(Cc1nc2cc(C(F)(F)F)ccc2nc1-c1ccccc1)c1ccccc1Cl | 102% | 87% | 2 µM | 101% | – | – | – | – | – |
| CN(Cc1nc2cc(C(F)(F)F)ccc2nc1-c1ccccc1)c1ccc(Cl)cc1 | – | – | 5 µM | – | 118% | 109% | 108% | – | – |
| C#CCN(Cc1nc2cc(C(F)(F)F)ccc2nc1-c1ccccc1)c1ccc(OC)cc1 | 82% | 103% | 3 µM | 98% | – | – | – | – | – |
| C#CCN(Cc1nc2cc(C(F)(F)F)ccc2nc1-c1ccccc1)c1ccc(Cl)cc1 | 67% | 84% | 4 µM | 85% | – | – | – | – | – |
| Cc1ccc(N(C)Cc2nc3cc(C(F)(F)F)ccc3nc2-c2ccccc2)cc1 | – | – | 11 µM | – | 116% | 115% | 121% | – | – |
| C#CCN(Cc1nc2cc(C(F)(F)F)ccc2nc1-c1ccccc1)c1cc(OC)c(OC)c(OC)c1 | 64% | 102% | 4 µM | 104% | – | – | – | 5 µM | – |
| CN(Cc1nc2cc(C(F)(F)F)ccc2nc1-c1ccccc1)c1ccc(OC(F)(F)F)cc1 | – | – | 3 µM | – | – | – | – | – | – |
| CCOC(=O)Cc1ccc(N(C)Cc2nc3cc(C(F)(F)F)ccc3nc2-c2ccccc2)cc1 | 105% | 107% | – | 125% | – | – | – | – | inactive |
| C#CCN(Cc1nc2cc(C(F)(F)F)ccc2nc1-c1ccccc1)c1ccc(C(F)(F)F)cc1F | 87% | 110% | – | 61% | – | – | – | – | – |
| CCN(Cc1nc2cc(C(F)(F)F)ccc2nc1-c1ccccc1)c1ccc(F)cc1 | – | – | 3 µM | – | 92% | 103% | 102% | – | – |
| COc1ccc(N(C)Cc2nc3cc(C(F)(F)F)ccc3nc2-c2ccccc2)cc1 | 105% | 107% | 3 µM | 125% | – | – | – | – | – |
